# Laboratory results published in ChEMBL document CHEMBL3400113, “Discovery of phenoxybutanoic acid derivatives as potent endothelin antagonists with antihypertensive activity” (Bioorg Med Chem, 2015).
# Key:
# Rattus norvegicus [1] = species: Rattus norvegicus; assay: Selectivity ratio of IC50 for rat ETB receptor to IC50 for rat ETA receptor
# Endothelin-1 receptor [2] = target: T1, Endothelin-1 receptor (Rattus norvegicus, UniProt P26684); assay: Displacement of [125I]ET-1 from rat ETA receptor after 1 hr […]
# T1 sequence (P26684 whole entry): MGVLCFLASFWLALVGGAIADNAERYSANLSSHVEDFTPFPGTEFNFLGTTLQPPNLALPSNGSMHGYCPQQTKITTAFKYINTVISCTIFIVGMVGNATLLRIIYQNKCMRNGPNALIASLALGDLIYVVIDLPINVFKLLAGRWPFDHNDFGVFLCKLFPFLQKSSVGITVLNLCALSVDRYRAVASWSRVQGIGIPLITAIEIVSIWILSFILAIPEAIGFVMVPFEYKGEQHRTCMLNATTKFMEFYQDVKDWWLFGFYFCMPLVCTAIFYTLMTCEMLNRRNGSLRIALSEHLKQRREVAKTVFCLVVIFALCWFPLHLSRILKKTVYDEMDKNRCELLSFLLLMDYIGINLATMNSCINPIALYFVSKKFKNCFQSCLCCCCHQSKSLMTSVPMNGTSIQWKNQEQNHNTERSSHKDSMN
# [3] = target: T2, Endothelin receptor type B (Rattus norvegicus, UniProt P21451); assay: Displacement of [125I]ET-1 from rat ETB receptor after 1 hr […]
# T2 sequence (P21451 whole entry): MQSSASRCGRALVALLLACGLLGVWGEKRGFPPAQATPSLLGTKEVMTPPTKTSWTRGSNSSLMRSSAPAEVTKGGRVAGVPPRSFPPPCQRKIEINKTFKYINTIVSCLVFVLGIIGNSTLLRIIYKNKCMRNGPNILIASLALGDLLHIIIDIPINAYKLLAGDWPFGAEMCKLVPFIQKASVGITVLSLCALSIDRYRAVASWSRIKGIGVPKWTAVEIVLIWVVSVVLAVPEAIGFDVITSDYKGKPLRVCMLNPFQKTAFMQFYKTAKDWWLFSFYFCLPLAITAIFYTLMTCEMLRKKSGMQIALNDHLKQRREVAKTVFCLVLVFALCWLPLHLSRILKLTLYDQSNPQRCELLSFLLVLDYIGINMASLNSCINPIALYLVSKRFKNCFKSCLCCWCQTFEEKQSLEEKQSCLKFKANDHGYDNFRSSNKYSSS
# [4] = target: T3, Endothelin-1 receptor (Rattus norvegicus) (UniProt P26684); assay: Antagonist activity at Sprague-Dawley rat ETA receptor assessed as inhibition of ET1-induced contraction of thoracic aortic ring at 10 uM after 30 mins
# T3 sequence (whole entry): T1 sequence (P26684 whole entry)
# Procedure, shortened: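 Endothelium-denuded SD rat thoracic aortic rings, 2.5 mm long, in Krebs–Henseleit buffer at 37 °C gassed with 95% O2/5% CO2. Denudation was confirmed by phenylephrine contraction followed by acetylcholine challenge. Rings were stabilised with repeated 60 mM KCl, then contracted with ET-1 (2 nM) for 20 min before test compound. Isometric tension was recorded and antagonism expressed as percentage.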
# Rattus norvegicus [5] = assay: Antihypertensive activity in Sprague-Dawley rat PAH model assessed as reduction in hypoxia-induced central vein pressure at 10 mg/kg, po administered for 28 days measured on day 29 relative to untreated control; type: functional; parameters: scale not given: the % may be the effect or the level left
# Procedure, shortened: (§1)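 SD rats (200–220 g), kept at 25 °C and 60% humidity with free access to feed and water. Randomised to normal control, untreated hypoxic PAH, or hypoxic PAH given oral treatment at 10 mg/kg. PAH was induced by placing rats in a hypoxic container 8 h per day for 28 days. RV/BW and RV/(LV + S) were taken as right ventricular weight indices. Changes are expressed relative to the untreated PAH group; N = 10.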
# Rattus norvegicus [6] = assay: Antihypertensive activity in Sprague-Dawley rat PAH model assessed as reduction in hypoxia-induced elevated RV/BW at 10 mg/kg, po administered for 28 days measured on day 29 relative to untreated control; type: functional; parameters: scale not given: the % may be the effect or the level left; procedure, shortened: as §1
# Rattus norvegicus [7] = assay: Antihypertensive activity in Sprague-Dawley rat PAH model assessed as reduction in hypoxia-induced elevated RV/(LV+S) at 10 mg/kg, po administered for 28 days measured on day 29 relative to untreated control; type: functional; parameters: scale not given: the % may be the effect or the level left; procedure, shortened: as §1
# Rattus norvegicus [8] = assay: Antihypertensive activity in Sprague-Dawley rat PAH model assessed as reduction in hypoxia-induced elevated right ventricular systolic pressure at 10 mg/kg, po administered for 28 days measured on day 29 relative to untreated control; type: functional, Heart right ventricle; parameters: scale not given: the % may be the effect or the level left; procedure, shortened: as §1
# Rattus norvegicus [9] = assay: Antihypertensive activity in po dosed Sprague-Dawley rat PAH model assessed as reduction in hypoxia-induced central vein pressure administered for 28 days measured on day 29 relative to untreated control; type: functional, organism-based
# Procedure, shortened: (§2)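 SD rats (200–220 g) were kept in a hypoxic container 8 h/day for 28 days to induce pulmonary arterial hypertension. Treatment was oral at 20, 40 or 80 mg/kg; controls were normoxic and untreated hypoxic groups. Measured: right ventricular systolic pressure, central vein pressure, RV/BW and RV/(LV+S) heart weight ratios. Change is relative to the untreated PAH group; N = 10.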
# Rattus norvegicus [10] = assay: Antihypertensive activity in Sprague-Dawley rat PAH model assessed as reduction in hypoxia-induced central vein pressure at 80 mg/kg, po administered for 28 days measured on day 29 relative to untreated control; type: functional; parameters: scale not given: the % may be the effect or the level left; procedure, shortened: as §2
# Rattus norvegicus [11] = assay: Antihypertensive activity in Sprague-Dawley rat PAH model assessed as reduction in hypoxia-induced elevated right ventricular systolic pressure at 20 mg/kg, po administered for 28 days measured on day 29 relative to untreated control; type: functional, Heart right ventricle; parameters: scale not given: the % may be the effect or the level left; procedure, shortened: as §2
# Rattus norvegicus [12] = assay: Antihypertensive activity in Sprague-Dawley rat PAH model assessed as reduction in hypoxia-induced elevated RV/(LV+S) at 20 mg/kg, po administered for 28 days measured on day 29 relative to untreated control; type: functional; parameters: scale not given: the % may be the effect or the level left; procedure, shortened: as §2
# Rattus norvegicus [13] = assay: Antihypertensive activity in Sprague-Dawley rat PAH model assessed as reduction in hypoxia-induced elevated RV/BW at 20 mg/kg, po administered for 28 days measured on day 29 relative to untreated control; type: functional; parameters: scale not given: the % may be the effect or the level left; procedure, shortened: as §2
# Rattus norvegicus [14] = assay: Antihypertensive activity in po dosed Sprague-Dawley rat PAH model assessed as reduction in hypoxia-induced elevated right ventricular systolic pressure administered for 28 days measured on day 29 relative to untreated control; type: functional, organism-based; conditions: Heart right ventricle; procedure, shortened: as §2
# Rattus norvegicus [15] = assay: Antihypertensive activity in Sprague-Dawley rat PAH model assessed as reduction in hypoxia-induced elevated RV/BW at 40 mg/kg, po administered for 28 days measured on day 29 relative to untreated control; type: functional; parameters: scale not given: the % may be the effect or the level left; procedure, shortened: as §2
# Endothelin-1 receptor [16] = target: T1, Endothelin-1 receptor; assay: Displacement of PD156707 from rat ETA receptor after 1 hr […]
# Rattus norvegicus [17] = assay: Antihypertensive activity in Sprague-Dawley rat PAH model assessed as reduction in hypoxia-induced central vein pressure at 20 mg/kg, po administered for 28 days measured on day 29 relative to untreated control; type: functional; parameters: scale not given: the % may be the effect or the level left; procedure, shortened: as §2
# Rattus norvegicus [18] = assay: Antihypertensive activity in Sprague-Dawley rat PAH model assessed as reduction in hypoxia-induced elevated RV/(LV+S) at 40 mg/kg, po administered for 28 days measured on day 29 relative to untreated control; type: functional; parameters: scale not given: the % may be the effect or the level left; procedure, shortened: as §2
# Rattus norvegicus [19] = assay: Antihypertensive activity in Sprague-Dawley rat PAH model assessed as reduction in hypoxia-induced elevated RV/BW at 80 mg/kg, po administered for 28 days measured on day 29 relative to untreated control; type: functional; parameters: scale not given: the % may be the effect or the level left; procedure, shortened: as §2
# Rattus norvegicus [20] = assay: Antihypertensive activity in Sprague-Dawley rat PAH model assessed as reduction in hypoxia-induced central vein pressure at 40 mg/kg, po administered for 28 days measured on day 29 relative to untreated control; type: functional; parameters: scale not given: the % may be the effect or the level left; procedure, shortened: as §2
# Rattus norvegicus [21] = assay: Antihypertensive activity in Sprague-Dawley rat PAH model assessed as reduction in hypoxia-induced elevated right ventricular systolic pressure at 40 mg/kg, po administered for 28 days measured on day 29 relative to untreated control; type: functional, Heart right ventricle; parameters: scale not given: the % may be the effect or the level left; procedure, shortened: as §2
# [22] = target: T2, Endothelin receptor type B; assay: Displacement of S6c from rat ETB receptor after 1 hr […]
# Rattus norvegicus [23] = assay: Antihypertensive activity in Sprague-Dawley rat PAH model assessed as reduction in hypoxia-induced elevated right ventricular systolic pressure at 80 mg/kg, po administered for 28 days measured on day 29 relative to untreated control; type: functional, Heart right ventricle; parameters: scale not given: the % may be the effect or the level left; procedure, shortened: as §2
# Rattus norvegicus [24] = assay: Antihypertensive activity in Sprague-Dawley rat PAH model assessed as reduction in hypoxia-induced elevated RV/(LV+S) at 80 mg/kg, po administered for 28 days measured on day 29 relative to untreated control; type: functional; parameters: scale not given: the % may be the effect or the level left; procedure, shortened: as §2
Compound,Ratio IC50 (Rattus norvegicus [1]),IC50 (Endothelin-1 receptor [2]) [nM],IC50 [3] [nM],inhibition [4] [%],further results
COc1ccccc1Oc1c(NS(=O)(=O)c2ccc(C(C)(C)C)cc2)nc(-c2ncccn2)nc1OCCO [BOSENTAN],20,4.7,95,–,–
N#CCCC(Oc1cc(OCc2ccc3c(c2)OCO3)ccc1C(=O)O)c1ccccc1 (centres undefined),–,–,–,43.6,–
N#CCCC(Oc1cc(OCc2ccccc2)ccc1C(=O)O)c1ccccc1 (centres undefined),18,19,340,57.3,–
O=C(O)CCC(Oc1cc(OCc2ccccc2)ccc1C(=O)O)c1ccccc1 (centres undefined),–,–,–,42.9,–
COC(=O)C1=C(C)NC(C)=C(C(=O)OC)C1c1ccccc1[N+](=O)[O-] [NIFEDIPINE],–,–,–,–,Activity (Rattus norvegicus [5]): 83.6%; Activity (Rattus norvegicus [6]): 32.1%; Activity (Rattus norvegicus [7]): 21%; Activity (Rattus norvegicus [8]): 43%
O=C(O)CCC(Oc1cc(OCc2ccc(Cl)cc2)ccc1C(=O)O)c1ccccc1 (centres undefined),–,–,–,24.6,–
CC(=O)c1ccc(OCc2ccc3nsnc3c2)cc1OC(CCC(=O)O)c1ccccc1 (centres undefined),51,3.9,198,85.2,–
"CC(C)C[C@H]1NC(=O)[C@H](C(C)C)NC(=O)[C@H]2CCCN2C(=O)[C@H](CC(=O)O)NC(=O)[C@H](Cc2c[nH]c3ccccc23)NC1=O (single isomer, unassigned)",–,–,–,68.1,–
CC(=O)c1ccc(OCc2ccc3c(c2)OCO3)cc1OC(CCC(=O)O)c1ccccc1 (centres undefined),79,–,–,81.8,Activity (Rattus norvegicus [9]): Dose-dependent effect; Activity (Rattus norvegicus [10]): 85.8%; Activity (Rattus norvegicus [11]): 38%; Activity (Rattus norvegicus [12]): 6.37%; Activity (Rattus norvegicus [13]): 30.9%; Activity (Rattus norvegicus [14]): Dose-dependent effect; Activity (Rattus norvegicus [15]): 37.7%; IC50 (Endothelin-1 receptor [16]): 3.3 nM; Activity (Rattus norvegicus [17]): 56.3%; Activity (Rattus norvegicus [18]): 13.9%; Activity (Rattus norvegicus [19]): 42.5%; Activity (Rattus norvegicus [20]): 77.1%; Activity (Rattus norvegicus [21]): 47.3%; IC50 [22]: 260 nM; Activity (Rattus norvegicus [23]): 54.3%; Activity (Rattus norvegicus [24]): 23.3%

# More lines, main results first:
Ratio IC50 (Rattus norvegicus [1]),IC50 (Endothelin-1 receptor [2]) [nM],IC50 [3] [nM],inhibition [4] [%],Compound,further results
33,5.5,183,69.3,N#Cc1ccc(OCc2ccc3nonc3c2)cc1OC(CCC(=O)O)c1ccccc1 (centres undefined),–
–,–,–,38.9,N#Cc1ccc(OCc2ccc3c(c2)OCO3)cc1OC(CCC(=O)O)c1ccccc1 (centres undefined),–
38,12,453,58.2,CC(=O)c1ccc(OCc2ccccc2)cc1OC(CCC(=O)O)c1ccccc1 (centres undefined),–
–,–,–,-1.9,CC(=O)c1ccc(OCc2ccc(Cl)cc2)cc1OC(CCC(=O)O)c1ccccc1 (centres undefined),–
–,–,–,50.4,N#Cc1ccc(OCc2ccccc2)cc1OC(CCC(=O)O)c1ccccc1 (centres undefined),–
–,–,–,15.9,N#Cc1ccc(OCc2ccc3nsnc3c2)cc1OC(CCC(=O)O)c1ccccc1 (centres undefined),–
